Screens from PubChem.
MT stabilize HCS = microtubule stabilization, imaging screen; HeLa tubulin immunostaining HCS, 24 h; share of cells brighter than vehicle mean+2SD; % tubulin-high responders, % at 10 µM; 0.83% of 200,000 active; AID 2205;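 active means plate Z-score above 3 for both tubulin-high and condensed-nucleus cell shares, with cell loss under 80%, at 10 µM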;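 further: anti alpha tubulin signal scored within the nucleus-defined area of each cell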
STAT3 blocker = STAT3 signaling inhibition. U3A cells, IL-6 STAT3-luciferase reporter, luminescence; host cell line lacks STAT1. inhibition, % at 5.5 µM. 0.89% of 190,000 active. AID 862;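 active means inhibition above the mean inhibition across all screened compounds plus 3 SD, cut at about 44% in these data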;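 further: 0% = DMSO only wells and 100% = 100 µM nifuroxazide control wells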
b-catenin transl = modulators of beta-catenin nuclear translocation; AID 1665; 0.3% of 190,000 active; nuclear translocation activity, % at 5 µM; HeLa beta-catenin nuclear translocation, immunofluorescence imaging;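 active means nuclear translocation activity above 50% at 5 µM, with a well cell count of 50 or more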;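 further: per-cell ratio of nuclear to cytoplasmic median beta-catenin stain intensity; plate controls were DMSO negative control for no effect and GSK-3 inhibitor IX positive control for full effect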
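Test system: human HeLa cell line; Doses: 5 µM primary, 0.02–20 µM confirmation; Incubation: 24 h compound exposure, 37°C; Detection: beta-catenin immunofluorescence imaging with DAPI; Read-out: beta-catenin nuclear/cytoplasmic ratio, % activation.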
STAT3 act = increases IL-6 driven STAT3 reporter signal. U3A cells, IL-6 STAT3-luciferase reporter, luminescence; 100% = signal with IL-6 EC80 alone. activation (% of control), % at 5.6 µM. 0.91% of 190,000 active;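 active means activation above the screen-wide mean of compound activation plus 3 SD, cut at about 130% in these data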;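 further: 0% = background luminescence of wells with medium and substrate only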
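Test system: STAT3-luciferase reporter U3A cells; Detection: reporter luminescence signal; Times: 1 h compound pre-exposure, 6 h IL-6 stimulation, 37 °C; Benchmarks: IL-6-only high control; Also added: IL-6 stimulus at 33 ng/mL final.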
STAT1 blocker = STAT1 signaling inhibition | NIH 3T3 STAT1-luciferase reporter, IFN-gamma, luminescence | inhibition, % at 5.5 µM | 0.35% of 200,000 active;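 active means inhibition above a set limit, the mean inhibition across all tested compounds plus 3 SD, cut at about 34% in these data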;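 further: 0% = IFN-gamma with DMSO and 100% = IFN-gamma with 300 µM nifuroxazide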
Numbers without * were called inactive; . = no result shown. A selection: hits, their analogues and other compounds. The true share with any hit is near 2.4%.

SMILES	MT stabilize HCS	STAT3 blocker	b-catenin transl	STAT3 act	STAT1 blocker
COC(=O)Nc1ccc(S(=O)(=O)N2CCCc3ccccc32)cc1	19.3*	-5.5	-1.1	109.5	-9.0
C=CCNC(=S)N(CC)c1cccc2ccccc12	1.8	-13.4	1.9	116.2	-2.8
COc1ccccc1N1CCN(C2CC(=O)N(C)C2=O)CC1 (stereo unspecified)	1.8	6.4	-0.2	96.5	1.3
Nc1oc2ccc(F)cc2c(=O)c1C=O	3.4	-10.3	.	106.1	5.3
CCOc1cc(C2Nc3ccccc3C(=O)N2c2ccccc2)ccc1O (stereo unspecified)	1.2	-1.0	0.0	104.0	-3.1
C/C(=N/NC(=O)CCCOc1ccc(Cl)cc1Cl)c1ccc(C)o1	2.1	-20.1	-0.5	114.4	-4.8
COc1ccc(-c2n(CC(=O)OC3CC(C)CCC3C(C)C)c3ccccc3[n+]2C)cc1 (stereo unspecified)	5.6	51.9*	2.6	57.5	56.6*
Cc1cc(C)n(-c2nc3ccccc3c(=O)n2OCc2ccc(F)cc2)n1	1.1	-31.1	0.0	135.2*	9.7
Cc1ccc(C(=O)Nc2cccc(-c3cnc4ccccc4n3)c2)cc1	3.7	3.6	-0.5	101.0	-0.1
Cc1nn(C)c(C)c1CNC(=O)c1cnn2c1NC(c1ccccc1)CC2C(F)(F)F (stereo unspecified)	3.8	7.1	1.7	98.0	4.7
N#CC(c1cccc(Cl)c1)c1ccc2c(C(F)(F)F)cc(C(F)(F)F)nc2n1 (stereo unspecified)	3.3	86.2*	0.5	28.6	60.5*
CN1CCN(c2ccc(Cl)cc2NC(=O)c2ccc([N+](=O)[O-])cc2)CC1	.	.	0.5	.	.
COc1cc(CN2CCNC(=O)C2CC(=O)N2CCCO2)cc(OC)c1 (stereo unspecified)	2.7	6.0	1.9	97.9	-0.6
Cc1cccc(/C=N/Nc2ccc3ccccc3n2)c1	3.6	101.6*	-1.2	15.6	90.3*
COc1ccc(OC)c(C2=NOC(C(=O)NCc3ccco3)C2)c1 (stereo unspecified)	21.1*	-5.7	.	102.1	6.1
Brc1ccccc1-c1nnc(SCc2nc3ccccc3s2)o1	2.7	-49.9	-0.7	142.9*	-40.1
COc1cccc(C2=NOC(C(=O)NCc3cccs3)C2)c1 (stereo unspecified)	21.9*	-4.9	97.8*	107.8	-13.5
CCOc1ccc(NC(=O)C(CC(=O)O)Cc2ccccc2)cc1 (stereo unspecified)	5.4	3.4	0.4	97.1	-1.0
CC(C)(C)c1ccc(C(=O)NCC(=O)OCC(=O)Nc2ccc3c(c2)OCCO3)cc1	4.5	6.4	0.0	96.5	-9.1
COc1cc2c(cc1NC(=O)C(C)N1CCN(S(=O)(=O)c3ccc(C)c(C)c3)CC1)oc1ccccc12 (stereo unspecified)	2.2	-2.6	.	102.4	0.9
O=C(OCC(F)(F)F)c1cccc(COc2ccc3ccccc3c2)c1	2.3	102.4*	.	15.0	87.5*
Cc1cccc(N2CCN(Cc3cn(C)nc3-c3ccccc3F)CC2)n1	33.6*	11.5	102.7*	91.8	4.2
CCOc1cccc2cc(C(=O)NCCC3=CCCCC3)c(=O)oc12	3.7	6.1	0.6	98.8	-3.5
Cc1ccc2cc(CN(Cc3ccco3)C(=O)c3cccs3)c(=O)[nH]c2c1	34.5*	6.1	.	97.4	-0.5
O=C(C1CC1)N1CCC(c2nc(-c3ccc(S(=O)(=O)N4CCCC4)cc3)no2)CC1	1.2	6.1	.	99.6	-5.0
SMILES	MT stabilize HCS	STAT3 blocker	b-catenin transl	STAT3 act	STAT1 blocker
CCC1=Nc2cc(C(=O)NCc3cccnc3)ccc2Sc2ccc(C)cc21	.	.	63.9*	.	.
Cc1cc(-c2ccccc2)n(-c2cc(N/N=C/c3ccccc3O)ncn2)n1	10.5	-33.2	128.4*	124.9	6.8
N#Cc1ccc(C(=O)Nc2cccc3ncccc23)c(F)c1	6.4	5.7	-0.3	93.5	10.9
COc1ccc(/C=N/NC(=O)c2cccnc2)cc1Cn1nc([N+](=O)[O-])c(Br)c1C	26.9*	-34.9	-4.8	132.2	1.1
Cc1ccc(S(=O)(=O)Nc2ccccc2-c2ccccc2)cc1	36.1*	5.7	61.7*	101.7	1.7
Cc1ccc(C(=O)Nc2cnc3ccccc3c2)cc1	2.7	110.1*	2.1	8.7	91.0*
Cc1ccccc1C(=O)Nc1nnc(-c2cccnc2)o1	4.0	-6.7	-0.1	109.8	-1.8
CCC(CC)NC(=O)Nc1cccc(C)c1C	1.8	9.4	1.9	99.8	3.4
C/C(=N\OC(=O)C1CC1)C1CC1c1ccc(F)cc1 (stereo unspecified)	2.3	-2.5	-0.6	102.5	-5.2
Cc1ccc(-c2csc(NC(=S)NC(=O)/C=C/c3ccco3)n2)cc1	31.9*	13.7	31.1	93.6	5.1
Cc1ccc(C)c(CSc2nc3[nH]ncc3c(=O)[nH]2)c1	22.9*	12.9	20.6	89.9	-1.8
O=C(/C=C1\C(=O)Nc2ccccc21)/C=C1\C(=O)Nc2ccccc21	.	.	24.8	.	.
COc1ccc(-c2nc3ccccc3s2)cc1	2.8	84.8*	0.7	26.9	72.8*
C=CCOc1c(Cl)cc(C2NC(=O)NC(C)=C2C(=O)OC)cc1Cl (stereo unspecified)	22.9*	10.3	-0.1	94.0	-5.4
O=C(COc1ccccc1)NCc1ccccc1	1.8	-1.8	.	101.6	-0.4
CCCOc1c(OC)cccc1C1CC(=O)Nc2cc3c(cc21)OCO3 (stereo unspecified)	37.0*	8.0	-0.7	98.0	6.5
COc1ccccc1OCC(=O)OCC(=O)Nc1sccc1C(N)=O	2.2	6.8	.	96.1	-1.1
COc1ccc2[nH]c(=O)c(CN(CC3CCCO3)C(=S)Nc3ccccc3)cc2c1 (stereo unspecified)	3.9	1.6	-0.5	103.7	-2.1
CC(C)(C)c1ccc(C2CC2C(=O)N/N=C\c2ccc[nH]2)cc1 (stereo unspecified)	10.6	71.0*	7.9	41.5	45.8*
COc1cc(C)c(NC(=S)NCCCN2CCOCC2)cc1OC	3.2	4.1	-1.3	98.6	-3.6
Cn1c(CNc2ccc(Cl)cc2)nc2ccccc21	2.9	-70.6	.	162.5*	-46.5
O=C1NC(Cc2ccccc2)C(=O)N1Cc1cc([N+](=O)[O-])cc2c1OCOC2 (stereo unspecified)	2.3	4.5	1.6	102.8	3.4
CN(C)c1nc(N)c([N+](=O)[O-])c(NCC2CCCO2)n1 (stereo unspecified)	.	.	-0.2	.	.
O=C(c1cc2ccccc2[nH]1)N1CCOCC1	4.8	-38.7	-3.9	135.2*	2.0
O=C(NC1CC1)c1ccc(-c2nc3ccccc3s2)s1	1.6	106.3*	-1.1	14.1	75.0*
N#Cc1ccc(C(=O)Nc2cccc(NC(=O)c3ccco3)c2)c(F)c1	2.2	9.0	0.9	94.2	4.4
O=C(COc1ccccc1-c1ccccc1)N/N=C/c1cccnc1	14.1*	12.5	46.3	98.9	10.2
CCCc1[nH]n(-c2ccc([N+](=O)[O-])cc2)c(=O)c1C(C)=NCc1ccncc1	.	.	0.8	.	.
